ChEMBL document CHEMBL4316592, “Synthesis of new derivatives of boehmeriasin A and their biological evaluation in liver cancer” (Eur J Med Chem, 2019)
Active and inactive are the calls of the source. The calls are words filed in the database; no cut-off is given here.

Legend:
Huh-7 [1] = test: Induction of apoptosis in human HuH7 cells assessed as early apoptotic cells at 1 uM after 24 hrs by Annexin V-FITC/propidium iodide staining-based flow cytometric analysis (reference value: 0.17%); assay type: functional
Huh-7 [2] = test: Induction of apoptosis in human HuH7 cells assessed as early apoptotic cells at 1 uM after 72 hrs by Annexin V-FITC/propidium iodide staining-based flow cytometric analysis (reference value: 0.03%); assay type: functional
Huh-7 [3] = test: Induction of apoptosis in human HuH7 cells assessed as necrotic cells at 1 uM after 72 hrs by Annexin V-FITC/propidium iodide staining-based flow cytometric analysis (reference value: 0.43%); assay type: functional
Mahlavu [4] = test: Induction of apoptosis in human Mahlavu cells assessed as late apoptotic cells at 1 uM after 24 hrs by Annexin V-FITC/propidium iodide staining-based flow cytometric analysis (reference value: 1.28%); assay type: functional
MCF-12A = test: Cytotoxicity against human MCF12A cells after 72 hrs by SRB assay; assay type: cell-based; settings: Homo sapiens, MCF-12A, 72 h; read-out: IC50
MCF-10A = test: Cytotoxicity against human MCF10A cells after 72 hrs by SRB assay; assay type: cell-based
Huh-7 [5] = test: Cell cycle arrest in human HuH7 cells assessed as accumulation of cells at G1 phase at 1 uM after 24 hrs by propidium iodide staining-based flow cytometric analysis (reference value: 41.7%); assay type: functional
Huh-7 [6] = test: Cell cycle arrest in human HuH7 cells assessed as accumulation of cells at subG1 phase at 1 uM after 72 hrs by propidium iodide staining-based flow cytometric analysis (reference value: 4.7%); assay type: functional
Mahlavu [7] = test: Cell cycle arrest in human Mahlavu cells assessed as accumulation of cells at G2/M phase at 1 uM after 48 hrs by propidium iodide staining-based flow cytometric analysis (reference value: 22.3%); assay type: functional
Mahlavu [8] = test: Cytotoxicity against human Mahlavu cells after 72 hrs by RTCA analysis; assay type: functional, cell-based
Procedure, shortened: (§1)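 xCELLigence impedance real-time growth assay. Huh7 (2000) or Mahlavu (1000) cells plated, treated after 24 h at log phase with a 2-fold dilution series (4 steps) from a top concentration of 1. Cell index recorded every 10 min for 24 h, then every 30 min. Growth inhibition normalized to DMSO; IC50 taken at 24, 48, 72 h.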

[9] = Cytotoxicity against human FOCUS cells after 72 hrs by SRB assay; assay type: functional, cell-based; settings: Homo sapiens, 72 h; read-out: IC50
Procedure, shortened: (§2)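 SRB assay. Cells plated per well (HCT116 3000; Huh7, Hep3B, HepG2, MCF-7 2000; Mahlavu, FOCUS, SNU475 1000) and grown 24 h. Compounds came from 20 mM DMSO stocks and were tested in triplicate, 40 to 2,5 (or 2,5 to 0,03) per printed range, for 72 h. Cells fixed in 10% TCA, stained with 0.4% SRB, dye dissolved in 10 mM Tris, A515 read. IC50 derived after DMSO normalization.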

Mahlavu [10] = test: Cytotoxicity against human Mahlavu cells after 24 hrs by RTCA analysis; assay type: functional, cell-based; procedure, shortened: as §1
Mahlavu [11] = test: Cell cycle arrest in human Mahlavu cells assessed as accumulation of cells at G1 phase at 1 uM after 24 hrs by propidium iodide staining-based flow cytometric analysis (reference value: 33.8%); assay type: functional
Huh-7 [12] = test: Cell cycle arrest in human HuH7 cells assessed as accumulation of cells at G2/M phase at 1 uM after 24 hrs by propidium iodide staining-based flow cytometric analysis (reference value: 37.3%); assay type: functional
Mahlavu [13] = test: Cell cycle arrest in human Mahlavu cells assessed as accumulation of cells at G2/M phase at 1 uM after 72 hrs by propidium iodide staining-based flow cytometric analysis (reference value: 20%); assay type: functional
Mahlavu [14] = test: Cell cycle arrest in human Mahlavu cells assessed as accumulation of cells at G1 phase at 1 uM after 72 hrs by propidium iodide staining-based flow cytometric analysis (reference value: 44.6%); assay type: functional
Huh-7 [15] = test: Cell cycle arrest in human HuH7 cells assessed as accumulation of cells at S phase at 1 uM after 72 hrs by propidium iodide staining-based flow cytometric analysis (reference value: 15.5%); assay type: functional
Mahlavu [16] = test: Cytotoxicity against human Mahlavu cells after 72 hrs by SRB assay; assay type: functional, cell-based; settings: Homo sapiens, Mahlavu, 72 h; read-out: IC50; procedure, shortened: as §2
Mahlavu [17] = test: Induction of apoptosis in human Mahlavu cells assessed as increase in cytochrome C levels at 1 uM by Hoechst staining-based assay; assay type: functional, cell-based
HepG2 = test: Cytotoxicity against human HepG2 cells after 72 hrs by SRB assay; assay type: functional, cell-based; settings: Homo sapiens, HepG2, 72 h; read-out: IC50; procedure, shortened: as §2
Huh-7 [18] = test: Cell cycle arrest in human HuH7 cells assessed as accumulation of cells at subG1 phase at 1 uM after 48 hrs by propidium iodide staining-based flow cytometric analysis (reference value: 3.2%); assay type: functional
Mahlavu [19] = test: Induction of apoptosis in human Mahlavu cells assessed as viable cells at 1 uM after 72 hrs by Annexin V-FITC/propidium iodide staining-based flow cytometric analysis (reference value: 96.05%); assay type: functional; settings: read-out: Activity
Huh-7 [20] = test: Cytotoxicity against human HuH7 cells after 72 hrs by SRB assay; assay type: functional, cell-based; settings: Homo sapiens, Huh-7, 72 h; read-out: IC50; procedure, shortened: as §2
Huh-7 [21] = test: Cell cycle arrest in human HuH7 cells assessed as accumulation of cells at G1 phase at 1 uM after 48 hrs by propidium iodide staining-based flow cytometric analysis (reference value: 44.2%); assay type: functional
Homo sapiens = species on record: Homo sapiens; test: Induction of SAPK/JNK phosphorylation at Thr183/Tye185 residues in human HuH7 cells at 1 uM after 24 to 72 hrs by Western blot analysis; assay type: cell-based
Mahlavu [22] = test: Cell cycle arrest in human Mahlavu cells assessed as accumulation of cells at subG1 phase at 1 uM after 72 hrs by propidium iodide staining-based flow cytometric analysis (reference value: 22.4%); assay type: functional
Huh-7 [23] = test: Down-regulation of cyclin E protein expression in human HuH7 cells at 1 uM after 24 to 72 hrs by Western blot analysis; assay type: functional, cell-based
Huh-7 [24] = test: Induction of apoptosis in human HuH7 cells assessed as late apoptotic cells at 1 uM after 72 hrs by Annexin V-FITC/propidium iodide staining-based flow cytometric analysis (reference value: 2.34%); assay type: functional
Mahlavu [25] = test: Cell cycle arrest in human Mahlavu cells assessed as accumulation of cells at S phase at 1 uM after 24 hrs by propidium iodide staining-based flow cytometric analysis (reference value: 23.2%); assay type: functional
Mahlavu [26] = test: Induction of apoptosis in human Mahlavu cells assessed as necrotic cells at 1 uM after 24 hrs by Annexin V-FITC/propidium iodide staining-based flow cytometric analysis (reference value: 0.13%); assay type: functional

In the case of `COc1ccc2c3c(c4cc(OC)c(OC)cc4c2c1)CN1CCCC[C@@H]1C3`, the Activity (Huh-7 [1]) is reported as 0.07%, the Activity (Huh-7 [2]) is reported as 0.1% and the Activity (Huh-7 [3]) is reported as 0.34%. For the same compound, the Activity (Mahlavu [4]) was 5.08%, the IC50 (MCF-12A) was 0.07 µM and the IC50 (MCF-10A) was 0.14 µM. It also gave an Activity (Huh-7 [5]) of 43.1%, an Activity (Huh-7 [6]) of 57.5% and an Activity (Mahlavu [7]) of 16.6%. The IC50 (Mahlavu [8]) was 0.6 µM, the IC50 [9] was 0.02 µM and the IC50 (Mahlavu [10]) was 0.2 µM. For the same compound, the Activity (Mahlavu [11]) was 43.8%, the Activity (Huh-7 [12]) was 27.4% and the Activity (Mahlavu [13]) was 49.9%. It also gave an Activity (Mahlavu [14]) of 14.1%, an Activity (Huh-7 [15]) of 8.7% and an IC50 (Mahlavu [16]) of 0.016 µM. For the same compound, the Activity (Mahlavu [17]) was “Active”, the IC50 (HepG2) was 0.06 µM and the Activity (Huh-7 [18]) was 7.5%. It also gave a viability at 1 µM (Mahlavu [19]) of 85.3%, an IC50 (Huh-7 [20]) of 0.008 µM and an Activity (Huh-7 [21]) of 54.6%. The Activity (Homo sapiens) was “Active”, the Activity (Mahlavu [22]) was 26.9% and the Activity (Huh-7 [23]) was “Active”. It also gave an Activity (Huh-7 [24]) of 16.15%, an Activity (Mahlavu [25]) of 17.5% and an Activity (Mahlavu [26]) of 0.57%.

`COc1ccc2c3c(c4cc(OC)c(OC)cc4c2c1)CN1CCCCC1C3O` (racemic) showed an Activity (Huh-7 [1]) of 0%, an Activity (Huh-7 [2]) of 0.2% and an Activity (Huh-7 [3]) of 0.13%. For the same compound, the Activity (Mahlavu [4]) was 1.54%, the IC50 (MCF-12A) was less than 2 µM and the IC50 (MCF-10A) was 0.2 µM. For the same compound, the Activity (Huh-7 [5]) was 31.6%, the Activity (Huh-7 [6]) was 62.9% and the Activity (Mahlavu [7]) was 32.9%. For the same compound, the IC50 (Mahlavu [8]) was 0.01 µM, the IC50 [9] was 0.012 µM and the IC50 (Mahlavu [10]) was 0.01 µM. The Activity (Mahlavu [11]) was 36.8%, the Activity (Huh-7 [12]) was 32.1% and the Activity (Mahlavu [13]) was 31.4%. The Activity (Mahlavu [14]) was 9.5%, the Activity (Huh-7 [15]) was 7.7% and the IC50 (Mahlavu [16]) was 0.01 µM. The Activity (Mahlavu [17]) was “Active”, the IC50 (HepG2) was 2.7 µM and the Activity (Huh-7 [18]) was 25.4%. For the same compound, the viability at 1 µM (Mahlavu [19]) was 62.7%, the IC50 (Huh-7 [20]) was 0.002 µM and the Activity (Huh-7 [21]) was 35.5%. The Activity (Homo sapiens) was “Active”, the Activity (Mahlavu [22]) was 48.9% and the Activity (Huh-7 [23]) was “Active”. The Activity (Huh-7 [24]) was 17.97%, the Activity (Mahlavu [25]) was 14.3% and the Activity (Mahlavu [26]) was 0.13%.
